ChEMBL document CHEMBL4732262, “Identification of two novel thiophene analogues as inducers of autophagy mediated cell death in breast cancer cells” (Bioorg Med Chem, 2021)
Calls of active or inactive are those of the source. The rule behind the calls is not given here.

Assays:
MDA-MB-231 [1] = test: Cytotoxicity against human MDA-MB-231 cells assessed as reduction in cell viability after 24 hrs by MTT assay; assay type: functional, cell-based; details: MDA-MB-231, 24 h
Procedure, shortened: (§1)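 Cells seeded ~5 × 10^3 per well in 96-well plates, exposed to 0–40 µM for 24 h. MTT added at 0.5 mg/ml for 3 h, formazan dissolved in DMSO, absorbance read at 540 nm. IC50 taken from plotted curves. Duplicate wells, two independent repeats. MCF7 grown in DMEM, MDA-MB-231 in RPMI, both with 10% FBS at 37 °C and 5% CO2.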

MCF7 [2] = test: Cytotoxicity against human MCF7 cells assessed as reduction in cell viability after 24 hrs by MTT assay; assay type: functional, cell-based; details: MCF7, 24 h; procedure, shortened: as §1
MCF7 [3] = test: Cytotoxicity against human MCF7 cells assessed as reduction in cell viability at 100 uM after 24 hrs by MTT assay; assay type: functional, cell-based
MDA-MB-231 [4] = test: Cytotoxicity against human MDA-MB-231 cells assessed as reduction in cell viability at 100 uM after 24 hrs by MTT assay; assay type: functional, cell-based
MDA-MB-231 [5] = test: Induction of apoptosis in human MDA-MB-231 cells assessed as late apoptotic cells at 2.5 uM after 24 hrs by annexin V-FITC/Propidium iodide staining based flow cytometric analysis (reference value: 0.08%); assay type: functional
MCF7 [6] = test: Induction of autophagy in human MCF7 cells assessed as LC3-2 to LC3-1 protein ratio at 2.5 uM after 24 hrs by Western blot analysis (reference value: 0.22 to 0.8); assay type: functional
MCF7 [7] = test: Induction of apoptosis in human MCF7 cells assessed as necrotic cells at 2.5 uM after 24 hrs by annexin V-FITC/Propidium iodide staining based flow cytometric analysis (reference value: 1.22%); assay type: functional
MCF7 [8] = test: Induction of apoptosis in human MCF7 cells assessed as early apoptotic cells at 2.5 uM after 24 hrs by annexin V-FITC/Propidium iodide staining based flow cytometric analysis (reference value: 3.94%); assay type: functional
MCF7 (Homo sapiens) = test: Induction of apoptosis in human MCF7 cells assessed as increase in cell death at 2.5 uM after 24 hrs by EtBr/AO staining based fluorescence microscopic method
MCF7 [9] = test: Induction of apoptosis in human MCF7 cells assessed as increase in cell death at 2.5 uM after 24 hrs by EtBr/AO staining based fluorescence microscopic method; assay type: functional
Procedure, shortened: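 ~5 × 10^4 MCF7 cells on coverslips given 2.5 µM for 24 h, then PBS-washed and stained with 1:1 ethidium bromide/acridine orange (0.4 mg/ml each). Viewed by fluorescence microscopy, excitation 480 nm with a 515–530 nm barrier filter. Apoptotic, necrotic and viable cells scored from 200 cells per sample.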

MDA-MB-231 [10] = test: Induction of apoptosis in human MDA-MB-231 cells assessed as early apoptotic cells at 2.5 uM after 24 hrs by annexin V-FITC/Propidium iodide staining based flow cytometric analysis (reference value: 1.54%); assay type: functional
MDA-MB-231 [11] = test: Induction of apoptosis in human MDA-MB-231 cells assessed as necrotic cells at 2.5 uM after 24 hrs by annexin V-FITC/Propidium iodide staining based flow cytometric analysis (reference value: 0.65%); assay type: functional
MCF7 [12] = test: Induction of apoptosis in human MCF7 cells assessed as late apoptotic cells at 2.5 uM after 24 hrs by annexin V-FITC/Propidium iodide staining based flow cytometric analysis (reference value: 0.2%); assay type: functional
MCF7 [13] = test: Induction of autophagy in human MCF7 cells assessed as increase in LC3-2 to LC3-1 protein ratio at 2.5 uM after 24 hrs by Western blot analysis; assay type: functional, cell-based
Procedure, shortened: (§2)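 MCF7 cells (~5 × 10^6) left untreated (DMSO control) or exposed to 2.5 µM compound for 24 h. Lysed in RIPA buffer, probed overnight at 4 °C, then given infrared-tagged secondary antibodies for 1 h at 37 °C and imaged by infrared scanning. LC3-II/I ratio and p62 taken by densitometry with GAPDH as loading control. Two independent experiments.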

MCF7 [14] = test: Induction of autophagy in human MCF7 cells expressing GFP tagged LC3-2 assessed as increase in […] puncta formation at 2.5 uM after 24 hrs by confocal microscopic analysis; assay type: functional, cell-based
Procedure, shortened: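 MCF7 cells (~1 × 10^6) at 70% confluency on glass-bottom dishes were transiently transfected with GFP-LC3 (Lipofectamine 3000). 24 h later they received 2.5 µM compound or DMSO for another 24 h. Nuclei were stained with Hoechst 33342 and lysosomes with LysoTracker Red DND-99, then imaged by live-cell confocal microscopy. LC3 puncta were counted in at least 10 cells from 3 fields. Two independent experiments.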

MCF7 [15] = test: Induction of autophagy in human MCF7 cells assessed as increase in Beclin1 protein expression at 2.5 uM after 24 hrs by Western blot analysis; assay type: functional, cell-based
Procedure, shortened: (§3)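 MCF7 or MDA-MB-231 cells given 2.5 µM or DMSO for 24 h, then lysed in RIPA buffer. Immunoblots probed overnight at 4 °C, followed by infrared-labelled secondary antibody for 1 h at 37 °C. Bands imaged and quantified densitometrically, with GAPDH as loading control. Representative of two independent experiments.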

MCF7 [16] = test: Induction of autophagy in human MCF7 cells assessed as increase in Bcl2L11 mRNA expression at 2.5 uM after 24 hrs by RT-PCR analysis; assay type: functional, cell-based
Procedure, shortened: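 MCF7 cells given 2.5 µM or DMSO for 24 h. Total RNA extracted with TRIzol and reverse-transcribed, then SYBR Green qPCR across 34 autophagy-regulatory genes (95 °C 10 min; 40 cycles of 95 °C 15 s and 60 °C 1 min). Relative expression by 2^-ΔΔCt against housekeeping genes and DMSO control, shown as log2. Two independent experiments.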

MCF7 [17] = test: Induction of apoptotic in human MCF7 cells assessed as increase in Bim protein expression at 2.5 uM after 24 hrs by Western blot analysis; assay type: functional, cell-based; procedure, shortened: as §3
MCF7 [18] = test: Induction of autophagy in human MCF7 cells assessed as increase in p62 degradation at 2.5 uM after 24 hrs by Western blot analysis; assay type: functional, cell-based; procedure, shortened: as §2

Cc1cc2c3c(ccc2s1)C(=O)C(=O)c1ccsc1-3
IC50 (MDA-MB-231 [1]): 23.4 µM | IC50 (MCF7 [2]): 17.5 µM

O=C1C(=O)c2c(ccc3ccccc23)-c2ccoc21
IC50 (MDA-MB-231 [1]): 20.9 µM | IC50 (MCF7 [2]): 14.4 µM

O=C1C(=O)c2ccc3ccccc3c2-c2sccc21
IC50 (MDA-MB-231 [1]): 15.6 µM | IC50 (MCF7 [2]): 12.8 µM

O=C1C(=O)c2occc2-c2c1ccc1ccccc21
IC50 (MDA-MB-231 [1]): 17.4 µM | IC50 (MCF7 [2]): 15.8 µM

CCN(CC)CCCC(C)Nc1ccnc2cc(Cl)ccc12 (centres undefined)
Activity (MCF7 [3]): Active | Activity (MDA-MB-231 [4]): Active

Cc1cc2c3c(ccc2s1)C(=O)C(=O)c1sccc1-3
IC50 (MDA-MB-231 [1]): 20.6 µM | IC50 (MCF7 [2]): 14.6 µM

Cc1coc2c1C(=O)C(=O)c1c-2ccc2c1CCCC2(C)C [TANSHINONE IIA]
Activity (MDA-MB-231 [5]): 0.34% | Ratio (MCF7 [6]): 1.46 | Activity (MCF7 [7]): 5.27% | Activity (MCF7 [8]): 2.9% | Activity (MCF7 (Homo sapiens)): Active | IC50 (MDA-MB-231 [1]): 7.7 µM | Activity (MCF7 [9]): Active | Activity (MDA-MB-231 [10]): 9.23% | Activity (MDA-MB-231 [11]): 2.11% | Activity (MCF7 [12]): 0.31% | IC50 (MCF7 [2]): 7.79 µM

COc1ccc2ccc3c(c2c1)-c1ccsc1C(=O)C3=O
Activity (MCF7 [13]): Active | Activity (MDA-MB-231 [5]): 0.13% | Ratio (MCF7 [6]): 11.1 | Activity (MCF7 [14]): Active | Activity (MCF7 [7]): 1.85% | Activity (MCF7 [15]): inactive | Activity (MCF7 [8]): 4.39% | Activity (MCF7 [16]): Active | Activity (MCF7 (Homo sapiens)): Active | IC50 (MDA-MB-231 [1]): 6 µM | Activity (MCF7 [9]): Active | Activity (MDA-MB-231 [10]): 1.8% | Activity (MDA-MB-231 [11]): 1.19% | Activity (MCF7 [12]): 0.55% | Activity (MCF7 [17]): Active | Activity (MCF7 [18]): Active | IC50 (MCF7 [2]): 8.02 µM

Cc1coc2c1C(=O)C(=O)c1c-2ccc2c(C)cccc12 [TANSHINONE I]
Activity (MDA-MB-231 [5]): 0.18% | Ratio (MCF7 [6]): 0.61 | Activity (MCF7 [7]): 3.63% | Activity (MCF7 [8]): 14.3% | IC50 (MDA-MB-231 [1]): 7.96 µM | Activity (MDA-MB-231 [10]): 1.44% | Activity (MDA-MB-231 [11]): 3.56% | Activity (MCF7 [12]): 0.91% | IC50 (MCF7 [2]): 7.93 µM
